Experimental data published in ChEMBL document CHEMBL4715736, “Identification of anticancer agents based on the thieno[2,3-b]pyridine and 1H-pyrazole molecular scaffolds” (2016).

test system: NCI-H322M; experiment: Growth inhibition of human NCI-H322M cells assessed as cell growth at 0.01 uM incubated for 48 hrs by sulforhodamine B assay relative to control; format: functional; details: read-out: Activity

| Compound | growth at 0.01 µM |
| --- | --- |
| Cc1ccc(NC(=O)c2sc3nc4c(cc3c2N)C(=O)CCC4)cc1C | 93% |

test system: NCI-H460; experiment: Growth inhibition of human NCI-H460 cells assessed as cell growth at 0.01 uM incubated for 48 hrs by sulforhodamine B assay relative to control; format: functional; details: read-out: Activity

| Compound | growth at 0.01 µM |
| --- | --- |
| Cc1ccc(NC(=O)c2sc3nc4c(cc3c2N)C(=O)CCC4)cc1C | 102% |

test system: SW-620; experiment: Growth inhibition of human SW-620 cells assessed as cell growth at 0.01 uM incubated for 48 hrs by sulforhodamine B assay relative to control; format: functional; details: read-out: Activity

| Compound | growth at 0.01 µM |
| --- | --- |
| Cc1ccc(NC(=O)c2sc3nc4c(cc3c2N)C(=O)CCC4)cc1C | 99% |

test system: SNB-19; experiment: Growth inhibition of human SNB-19 cells assessed as cell growth at 0.01 uM incubated for 48 hrs by sulforhodamine B assay relative to control; format: functional; details: read-out: Activity

| Compound | growth at 0.01 µM |
| --- | --- |
| Cc1ccc(NC(=O)c2sc3nc4c(cc3c2N)C(=O)CCC4)cc1C | 91% |

test system: LOX IMVI; experiment: Growth inhibition of human LOX IMVI cells assessed as cell growth at 0.01 uM incubated for 48 hrs by sulforhodamine B assay relative to control; format: functional; details: read-out: Activity

| Compound | growth at 0.01 µM |
| --- | --- |
| Cc1ccc(NC(=O)c2sc3nc4c(cc3c2N)C(=O)CCC4)cc1C | 97% |

test system: SK-MEL-2; experiment: Growth inhibition of human SK-MEL-2 cells assessed as cell growth at 0.01 uM incubated for 48 hrs by sulforhodamine B assay relative to control; format: functional; details: read-out: Activity

| Compound | growth at 0.01 µM |
| --- | --- |
| Cc1ccc(NC(=O)c2sc3nc4c(cc3c2N)C(=O)CCC4)cc1C | 105% |

test system: OVCAR-5; experiment: Growth inhibition of human OVCAR-5 cells assessed as cell growth at 0.01 uM incubated for 48 hrs by sulforhodamine B assay relative to control; format: functional; details: read-out: Activity

| Compound | growth at 0.01 µM |
| --- | --- |
| Cc1ccc(NC(=O)c2sc3nc4c(cc3c2N)C(=O)CCC4)cc1C | 89% |

test system: SK-OV-3; experiment: Growth inhibition of human SK-OV-3 cells assessed as cell growth at 0.01 uM incubated for 48 hrs by sulforhodamine B assay relative to control; format: functional; details: read-out: Activity

| Compound | growth at 0.01 µM |
| --- | --- |
| Cc1ccc(NC(=O)c2sc3nc4c(cc3c2N)C(=O)CCC4)cc1C | 103% |

test system: 786-0; experiment: Growth inhibition of human 786-0 cells assessed as cell growth at 0.01 uM incubated for 48 hrs by sulforhodamine B assay relative to control; format: functional; details: read-out: Activity
Procedure, shortened: (§1)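 NCI Developmental Therapeutics Program NCI60 panel. Compounds that were active in the 10 µM one-dose screen went on to dose–response testing. Growth at each concentration is expressed relative to untreated control (100%). GI50 (concentration giving 50% of maximal inhibition of proliferation) and TGI (concentration giving total growth inhibition) were derived from the curves.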

| Compound | growth at 0.01 µM |
| --- | --- |
| Cc1ccc(NC(=O)c2sc3nc4c(cc3c2N)C(=O)CCC4)cc1C | 98% |

test system: CAKI-1; experiment: Growth inhibition of human CAKI-1 cells assessed as cell growth at 0.01 uM incubated for 48 hrs by sulforhodamine B assay relative to control; format: functional; details: read-out: Activity; procedure, shortened: as §1

| Compound | growth at 0.01 µM |
| --- | --- |
| Cc1ccc(NC(=O)c2sc3nc4c(cc3c2N)C(=O)CCC4)cc1C | 96% |

test system: NCI-H522; experiment: Growth inhibition of human NCI-H522 cells assessed as cell growth at 0.1 uM incubated for 48 hrs by sulforhodamine B assay relative to control; format: functional; details: read-out: Activity

| Compound | growth at 0.1 µM |
| --- | --- |
| Cc1ccc(NC(=O)c2sc3nc4c(cc3c2N)C(=O)CCC4)cc1C | 82% |

test system: SF-268; experiment: Growth inhibition of human SF-268 cells assessed as cell growth at 0.1 uM incubated for 48 hrs by sulforhodamine B assay relative to control; format: functional; details: read-out: Activity

| Compound | growth at 0.1 µM |
| --- | --- |
| Cc1ccc(NC(=O)c2sc3nc4c(cc3c2N)C(=O)CCC4)cc1C | 94% |

test system: SF-539; experiment: Growth inhibition of human SF-539 cells assessed as cell growth at 0.1 uM incubated for 48 hrs by sulforhodamine B assay relative to control; format: functional; details: read-out: Activity

| Compound | growth at 0.1 µM |
| --- | --- |
| Cc1ccc(NC(=O)c2sc3nc4c(cc3c2N)C(=O)CCC4)cc1C | 90% |

test system: Malme-3M; experiment: Growth inhibition of human Malme-3M cells assessed as cell growth at 0.1 uM incubated for 48 hrs by sulforhodamine B assay relative to control; format: functional; details: read-out: Activity

| Compound | growth at 0.1 µM |
| --- | --- |
| Cc1ccc(NC(=O)c2sc3nc4c(cc3c2N)C(=O)CCC4)cc1C | 86% |

test system: M14; experiment: Growth inhibition of human M14 cells assessed as cell growth at 0.1 uM incubated for 48 hrs by sulforhodamine B assay relative to control; format: functional; details: read-out: Activity

| Compound | growth at 0.1 µM |
| --- | --- |
| Cc1ccc(NC(=O)c2sc3nc4c(cc3c2N)C(=O)CCC4)cc1C | 86% |

test system: NCI/ADR-RES; experiment: Growth inhibition of human NCI/ADR-RES cells assessed as cell growth at 0.1 uM incubated for 48 hrs by sulforhodamine B assay relative to control; format: functional; details: read-out: Activity

| Compound | growth at 0.1 µM |
| --- | --- |
| Cc1ccc(NC(=O)c2sc3nc4c(cc3c2N)C(=O)CCC4)cc1C | 102% |

test system: 786-0; experiment: Growth inhibition of human 786-0 cells assessed as cell growth at 0.1 uM incubated for 48 hrs by sulforhodamine B assay relative to control; format: functional; details: read-out: Activity; procedure, shortened: as §1

| Compound | growth at 0.1 µM |
| --- | --- |
| Cc1ccc(NC(=O)c2sc3nc4c(cc3c2N)C(=O)CCC4)cc1C | 88% |

test system: CAKI-1; experiment: Growth inhibition of human CAKI-1 cells assessed as cell growth at 0.1 uM incubated for 48 hrs by sulforhodamine B assay relative to control; format: functional; details: read-out: Activity; procedure, shortened: as §1

| Compound | growth at 0.1 µM |
| --- | --- |
| Cc1ccc(NC(=O)c2sc3nc4c(cc3c2N)C(=O)CCC4)cc1C | 91% |

test system: DU-145; experiment: Growth inhibition of human DU-145 cells assessed as cell growth at 0.1 uM incubated for 48 hrs by sulforhodamine B assay relative to control; format: functional; details: read-out: Activity; procedure, shortened: as §1

| Compound | growth at 0.1 µM |
| --- | --- |
| Cc1ccc(NC(=O)c2sc3nc4c(cc3c2N)C(=O)CCC4)cc1C | 101% |

test system: K562; experiment: Growth inhibition of human K562 cells assessed as cell growth at 1 uM incubated for 48 hrs by sulforhodamine B assay relative to control; format: functional; details: read-out: Activity

| Compound | growth at 1 µM |
| --- | --- |
| Cc1ccc(NC(=O)c2sc3nc4c(cc3c2N)C(=O)CCC4)cc1C | 17% |

test system: NCI-H226; experiment: Growth inhibition of human NCI-H226 cells assessed as cell growth at 1 uM incubated for 48 hrs by sulforhodamine B assay relative to control; format: functional; details: read-out: Activity

| Compound | growth at 1 µM |
| --- | --- |
| Cc1ccc(NC(=O)c2sc3nc4c(cc3c2N)C(=O)CCC4)cc1C | 68% |

test system: U-251; experiment: Growth inhibition of human U-251 cells assessed as cell growth at 1 uM incubated for 48 hrs by sulforhodamine B assay relative to control; format: functional; details: read-out: Activity

| Compound | growth at 1 µM |
| --- | --- |
| Cc1ccc(NC(=O)c2sc3nc4c(cc3c2N)C(=O)CCC4)cc1C | 42% |

test system: OVCAR-3; experiment: Growth inhibition of human OVCAR-3 cells assessed as cell growth at 1 uM incubated for 48 hrs by sulforhodamine B assay relative to control; format: functional; details: read-out: Activity

| Compound | growth at 1 µM |
| --- | --- |
| Cc1ccc(NC(=O)c2sc3nc4c(cc3c2N)C(=O)CCC4)cc1C | 3% |

test system: UO-31; experiment: Growth inhibition of human UO-31 cells assessed as cell growth at 1 uM incubated for 48 hrs by sulforhodamine B assay relative to control; format: functional; details: read-out: Activity

| Compound | growth at 1 µM |
| --- | --- |
| Cc1ccc(NC(=O)c2sc3nc4c(cc3c2N)C(=O)CCC4)cc1C | 42% |

test system: Malme-3M; experiment: Growth inhibition of human Malme-3M cells assessed as cell growth at 100 uM incubated for 48 hrs by sulforhodamine B assay relative to control; format: functional; details: read-out: Activity

| Compound | growth at 100 µM |
| --- | --- |
| Cc1ccc(NC(=O)c2sc3nc4c(cc3c2N)C(=O)CCC4)cc1C | 28% |

test system: OVCAR-5; experiment: Growth inhibition of human OVCAR-5 cells assessed as cell growth at 100 uM incubated for 48 hrs by sulforhodamine B assay relative to control; format: functional; details: read-out: Activity

| Compound | growth at 100 µM |
| --- | --- |
| Cc1ccc(NC(=O)c2sc3nc4c(cc3c2N)C(=O)CCC4)cc1C | 31% |

test system: SN12C; experiment: Growth inhibition of human SN12C cells assessed as cell growth at 100 uM incubated for 48 hrs by sulforhodamine B assay relative to control; format: functional; details: read-out: Activity

| Compound | growth at 100 µM |
| --- | --- |
| Cc1ccc(NC(=O)c2sc3nc4c(cc3c2N)C(=O)CCC4)cc1C | 17% |

test system: TK-10; experiment: Growth inhibition of human TK-10 cells assessed as cell growth at 100 uM incubated for 48 hrs by sulforhodamine B assay relative to control; format: functional; details: read-out: Activity

| Compound | growth at 100 µM |
| --- | --- |
| Cc1ccc(NC(=O)c2sc3nc4c(cc3c2N)C(=O)CCC4)cc1C | 47% |

test system: HOP-92; experiment: Growth inhibition of human HOP-92 cells incubated for 48 hrs by sulforhodamine B assay; format: functional; details: not given
Procedure, shortened: (§2)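 NCI60 panel at the NCI Developmental Therapeutics Program. Only compounds active in the 10 µM screen went to dose-response testing. GI50, the concentration giving 50% of maximal inhibition of proliferation, and TGI, the concentration giving total growth inhibition, were derived from the dose-response curves.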

| Compound | LC50 (concentration killing 50% of the starting cells) | TGI |
| --- | --- | --- |
| Cc1ccc(NC(=O)c2sc3nc4c(cc3c2N)C(=O)CCC4)cc1C | > 100 µM | > 100 µM |

test system: NCI-H460; experiment: Growth inhibition of human NCI-H460 cells incubated for 48 hrs by sulforhodamine B assay; format: functional; details: not given; procedure, shortened: as §2

| Compound | GI50 | LC50 | TGI |
| --- | --- | --- | --- |
| Cc1ccc(NC(=O)c2sc3nc4c(cc3c2N)C(=O)CCC4)cc1C | 0.374 µM | > 100 µM | ≥ 100 µM |

test system: HCC 2998; experiment: Growth inhibition of human HCC 2998 cells incubated for 48 hrs by sulforhodamine B assay; format: functional; details: not given

| Compound | GI50 | TGI |
| --- | --- | --- |
| Cc1ccc(NC(=O)c2sc3nc4c(cc3c2N)C(=O)CCC4)cc1C | 1.4 µM | > 100 µM |

same assay, conditions: read-out: LC50 (the source's name)

| Compound | CC50 |
| --- | --- |
| Cc1ccc(NC(=O)c2sc3nc4c(cc3c2N)C(=O)CCC4)cc1C | > 100 µM |

test system: U-251; experiment: Growth inhibition of human U-251 cells incubated for 48 hrs by sulforhodamine B assay; format: functional; details: not given
Procedure, shortened: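 NCI DTP 60-line human tumour panel. Dose-response curves were run only for ligands active in the initial 10 µM screen. GI50 (concentration giving 50% of maximal inhibition of proliferation) and TGI (concentration giving total growth inhibition) were derived from these curves.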

| Compound | GI50 | LC50 (concentration killing 50% of cells) | TGI |
| --- | --- | --- | --- |
| Cc1ccc(NC(=O)c2sc3nc4c(cc3c2N)C(=O)CCC4)cc1C | 0.68 µM | > 100 µM | ≥ 100 µM |

test system: Malme-3M; experiment: Growth inhibition of human Malme-3M cells incubated for 48 hrs by sulforhodamine B assay; format: functional; details: not given; procedure, shortened: as §2

| Compound | LC50 | TGI |
| --- | --- | --- |
| Cc1ccc(NC(=O)c2sc3nc4c(cc3c2N)C(=O)CCC4)cc1C | > 100 µM | > 100 µM |

test system: M14; experiment: Growth inhibition of human M14 cells incubated for 48 hrs by sulforhodamine B assay; format: functional; details: not given; procedure, shortened: as §2

| Compound | GI50 | LC50 (concentration killing 50% of cells) | TGI |
| --- | --- | --- | --- |
| Cc1ccc(NC(=O)c2sc3nc4c(cc3c2N)C(=O)CCC4)cc1C | 0.366 µM | > 100 µM | > 100 µM |
